This is one part of a sample in which hits are shown more often than they occur.
GASC1 inh: inhibitors of human demethylase GASC-1 KDM4C | Q9H3R0 | GST-KDM4C 2-372, H3K9me3 peptide, LANCE TR-FRET | inhibition, % at 12.5 µM | 0.15% of 96,000 active;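 active = mean replicate inhibition above about 25%, with at least 55% of replicates also reaching it, limit read from the data, passing the limit was not always enough; inconclusive = only one of those two conditions met; inactive = neither condition met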
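Material: GST-tagged GASC-1 (JMJD2C) catalytic fragment, aa 2-372 / Quantity: enzyme final amount 10 nM / Medium: HEPES buffer, pH 7.5, plus ascorbate / Doses: one test concentration per compound / Incubation: 30 min reaction, 60 min detection, RT / Measured by: LANCE TR-FRET / Read-out: inhibition from TR-FRET ratio decrease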
T cruzi growth-1: T. cruzi proliferation inhibition; 5.9% of 77,000 active; inhibition, % at 8.34 µM; T. cruzi beta-gal in NIH3T3, GalScreen luminescence, 90 h; AID 624255;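 active = mean inhibition above about 93%, with at least 55% of replicates each passing it, limit read from the data, passing the limit was not always enough; inconclusive = only one of those two conditions holds; inactive = neither condition holds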
IDH1 mut inh: inhibitors of human IDH1 R132H. IDH1 R132H reductase, diaphorase/resazurin fluorescence, 60 min. 0.18% of 70,000 active. O75874. AID 624101. inhibition, % at 10 µM; in the data active = inhibition above about 34%; inconclusive = no clear call, values can overlap the other calls; inactive = below about 11%
Target sequence (O75874 whole entry R132H): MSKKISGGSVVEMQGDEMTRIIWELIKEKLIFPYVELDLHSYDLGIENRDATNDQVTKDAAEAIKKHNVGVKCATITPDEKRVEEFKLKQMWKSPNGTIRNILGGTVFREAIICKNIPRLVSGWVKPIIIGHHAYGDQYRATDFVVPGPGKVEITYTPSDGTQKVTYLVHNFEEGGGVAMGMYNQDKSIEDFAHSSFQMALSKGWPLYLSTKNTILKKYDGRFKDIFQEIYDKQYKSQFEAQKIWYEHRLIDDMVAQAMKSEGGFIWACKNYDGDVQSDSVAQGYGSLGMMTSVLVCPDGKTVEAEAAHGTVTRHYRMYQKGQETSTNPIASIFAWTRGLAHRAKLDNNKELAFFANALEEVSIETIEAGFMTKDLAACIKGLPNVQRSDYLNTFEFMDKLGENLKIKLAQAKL
T cruzi growth-2: Trypanosoma cruzi proliferation inhibition | shares compounds with T cruzi growth-1 | T. cruzi beta-gal in NIH3T3, GalScreen luminescence, 90 h | inhibition, % at 8.35 µM | 72% of 5,600 active | AID 651739;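 active = mean replicate inhibition above about 95% and at least 55% of replicates individually reaching it, limit read from the data; inconclusive = only one of the two criteria is met; inactive = neither criterion is met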
T cruzi growth-3: Trypanosoma cruzi proliferation inhibition | shares compounds with T cruzi growth-1 | AID 651740 | 21% of 5,600 active | inhibition, % at 2.09 µM | T. cruzi beta-gal in NIH3T3, GalScreen luminescence, 90 h;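 active = mean inhibition above about 95%, with at least 55% of replicates also reaching it, limit read from the data; inconclusive = meets just one of the two conditions; inactive = meets neither condition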
3T3 cytotox: NIH/3T3 (mouse) viability loss | AID 651742 | shares compounds with T cruzi growth-1 | cytotoxicity (signal decrease), % at 8.35 µM | 14% of 5,600 active | NIH/3T3 viability, CellTiter-Glo ATP luminescence, 90 h;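 active = mean signal decrease across replicates above about 35% based on untreated-well scatter, with enough replicates individually passing, limit read from the data; inconclusive = no rule stated though some were filed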
NIH3T3 tox 2: kills mouse NIH/3T3 fibroblasts | shares compounds with T cruzi growth-1 | NIH/3T3 viability, CellTiter-Glo ATP luminescence, 90 h | AID 651744 | 56% of 5,600 active | inhibition, % at 24.9 µM;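 active = mean loss of cell viability signal at or above a set limit, and enough replicates individually reaching it; inconclusive = meets only the mean limit or only the replicate share; inactive = meets neither condition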
Of the large screens only hits and unclear results are named; the others gave an inactive call (follow-up assays come after a bar, where shown).

O=C(C[C@@H]1C[C@H]2c3cc(NC(=O)Nc4ccc(F)cc4)ccc3O[C@H]2[C@@H](CO)O1)NCC1CC1	none
CC(=O)Nc1ccc(NC(=O)CSc2nc3sc(C)c(C)c3c(=O)n2C)cc1	none (no result: GASC1 inh, T cruzi growth-1)
CSc1ccccc1NC(=O)C(C)NS(=O)(=O)c1ccc(C)cc1 (stereo unspecified)	none (no result: GASC1 inh, T cruzi growth-1)
CC(NS(=O)(=O)c1ccc(Cl)cc1)C(=O)Nc1ccccc1C(F)(F)F (stereo unspecified)	none (no result: GASC1 inh, T cruzi growth-1)
O=C(CCCN1C(=O)c2ccccc2C1=O)Nc1cc(Cl)cc(Cl)c1	none (no result: GASC1 inh, T cruzi growth-1)
COc1ccc(C#Cc2ccc([C@@H]3[C@@H](CO)N4CCCCN(C(=O)c5ccncc5)C[C@H]34)cc2)cc1	T cruzi growth-1 112 (no result: IDH1 mut inh) | T cruzi growth-2 107 | T cruzi growth-3 inactive | 3T3 cytotox 45 | NIH3T3 tox 2 103
C[C@H]1CN([C@@H](C)CO)C(=O)c2cc(-c3cccnc3)cnc2O[C@@H]1CN(C)Cc1ccc(Oc2ccccc2)cc1	T cruzi growth-1 inconclusive | T cruzi growth-2 107 | T cruzi growth-3 inactive | 3T3 cytotox inactive | NIH3T3 tox 2 104
c1ccc(COc2ccc(Oc3nc(N4CCOCC4)nc(N4CCOCC4)n3)nn2)cc1	none (no result: GASC1 inh, T cruzi growth-1)
C[C@H]1CN([C@@H](C)CO)C(=O)c2ccccc2-c2ccccc2CO[C@H]1CN(C)S(=O)(=O)c1ccc(F)cc1	none (no result: IDH1 mut inh)
CCOc1ccccc1OCC(=O)Nc1ccccc1[N+](=O)[O-]	none (no result: GASC1 inh, T cruzi growth-1)
Cc1noc(C)c1S(=O)(=O)Nc1ccc2c(c1)C(=O)N([C@H](C)CO)C[C@@H](C)[C@H](CN(C)Cc1ccc(C(F)(F)F)cc1)OCCCC[C@@H](C)O2	T cruzi growth-1 106 (no result: IDH1 mut inh) | T cruzi growth-2 inactive | T cruzi growth-3 112 | 3T3 cytotox inactive | NIH3T3 tox 2 105
COc1ccc(C#Cc2ccc([C@H]3[C@@H](CO)N4CCCCN(S(=O)(=O)c5ccccc5)C[C@@H]34)cc2)cc1	T cruzi growth-1 103 (no result: IDH1 mut inh) | T cruzi growth-2 103 | T cruzi growth-3 inactive | 3T3 cytotox inactive | NIH3T3 tox 2 inactive
O=C(Nc1ccccc1)N1CCCCN2[C@H](CO)[C@H](c3ccc(-c4ccccc4F)cc3)[C@H]2C1	none (no result: IDH1 mut inh)
C[C@@H]1CCCCO[C@@H](CN(C)S(=O)(=O)c2ccc(Cl)cc2)[C@H](C)CN([C@H](C)CO)C(=O)c2cc(NC(=O)Cc3ccccc3)ccc2O1	T cruzi growth-1 115.7 | T cruzi growth-2 105.0 | T cruzi growth-3 102.8 | 3T3 cytotox inactive | NIH3T3 tox 2 inactive
CCC(=O)NC[C@H]1[C@H](c2ccc(C3=CCCC3)cc2)[C@@H](CO)N1C(C)=O	none (no result: IDH1 mut inh)
CCCNC(=O)[C@H]1[C@H](CO)[C@H]2Cn3c(ccc(-c4ccccc4OC)c3=O)[C@@H]1N2C(=O)NCCC	none (no result: IDH1 mut inh)
CC(C)NC(=O)Nc1ccc2c(c1)C(=O)N([C@@H](C)CO)C[C@H](C)[C@H](CN(C)C(=O)Nc1ccccc1)OCCCC[C@H](C)O2	T cruzi growth-1 100 | T cruzi growth-2 inactive | T cruzi growth-3 inactive | 3T3 cytotox inactive | NIH3T3 tox 2 inactive
N#C[C@H]1[C@@H](c2ccc(C3=CCCC3)cc2)[C@H](CO)N1c1nc(-c2ccccc2)cs1	none (no result: T cruzi growth-1, IDH1 mut inh)
COc1ccccc1S(=O)(=O)N(C)C[C@H]1Oc2ncc(-c3ccc(C)cc3)cc2C(=O)N([C@@H](C)CO)C[C@@H]1C	T cruzi growth-1 110.6 | T cruzi growth-2 102.6 | T cruzi growth-3 inactive | 3T3 cytotox inactive | NIH3T3 tox 2 41.9
CO[C@H]1CN(C)C(=O)c2cc(NC(=O)c3nc4ccccc4s3)ccc2OC[C@H](C)N(Cc2ccncc2)C[C@@H]1C	T cruzi growth-1 100, IDH1 mut inh inconclusive | T cruzi growth-2 98 | T cruzi growth-3 inactive | 3T3 cytotox inactive | NIH3T3 tox 2 42
C=CCn1c(=O)c(C(=O)NCCO)c(O)c2ccccc21	none (no result: GASC1 inh, T cruzi growth-1)
O=C(Nc1ccccc1)N1CCCCN2[C@@H](CO)[C@H](c3ccc(-c4ccccc4F)cc3)[C@@H]2C1	none (no result: IDH1 mut inh)

Screening results as filed in PubChem.
